Calls of active or inactive are those of the source. The calls are words filed in the database; no cut-off is given here.
test system: Bacillus subtilis; assay: Antibacterial activity against Bacillus subtilis; format: functional, organism-based

Q: `CC[C@@]1(O)C[C@H](O[C@H]2C[C@H](OC(C)=O)[C@H](OC(C)=O)CO2)c2c(O)c3c(c(O)c2[C@H]1C(=O)OC)C(=O)c1cccc(O)c1C3=O` was tested. Which Activity did it give?
A: Active

test system: P388; assay: Antitumor activity against mouse P388 cells allografted in CDF mouse assessed as tumor growth inhibition at 64 mg/kg/day relative to control; format: functional
In short: (§1)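 P388 lymphatic leukemia carried in CDF mice, with compound given as a daily dose in mg/kg/day. Activity was read out as T/C, treated versus control. Route, vehicle and schedule length are not given.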

Q: For `CC[C@@]1(O)C[C@H](O[C@H]2C[C@H](OC(C)=O)[C@H](OC(C)=O)CO2)c2c(O)c3c(c(O)c2[C@H]1C(=O)OC)C(=O)c1cccc(O)c1C3=O`, which T/C is on record?
A: 125%

test system: P388; assay: Antitumor activity against mouse P388 cells allografted in CDF mouse assessed as tumor growth inhibition at 32 to 128 mg/kg/day relative to control; format: functional; in short: as §1

Q: Which T/C does the source give for `CC[C@@]1(O)C[C@H](O[C@H]2C[C@H](OC(C)=O)[C@H](OC(C)=O)CO2)c2c(O)c3c(c(O)c2[C@H]1C(=O)OC)C(=O)c1cccc(O)c1C3=O` here?
A: 110%

test system: P388; assay: Antitumor activity against mouse P388 cells allografted in CDF mouse assessed as tumor growth inhibition at 13 mg/kg/day relative to control; format: functional; in short: as §1

Q: `CC[C@@]1(O)C[C@H](O[C@H]2C[C@H](O)[C@H](O)CO2)c2c(O)c3c(c(O)c2[C@H]1C(=O)OC)C(=O)c1cccc(O)c1C3=O` was tested. Which T/C did it give?
A: 115%

test system: P388; assay: Antitumor activity against mouse P388 cells allografted in CDF mouse assessed as tumor growth inhibition at 18 mg/kg/day relative to control; format: functional; in short: as §1

Q: Which T/C does the source give for `CC[C@@]1(O)C[C@H](O[C@H]2C[C@H](O)[C@H](O)[C@H](C)O2)c2c(O)c3c(c(O)c2[C@H]1C(=O)OC)C(=O)c1cccc(O)c1C3=O` here?
A: 109%

test system: Enterobacteria phage lambda; assay: Induction of lambda phage production in streptomycin-dependent lysogenic Escherichia coli W1709(lambda) assessed as ratio of plaques in treated culture to control; format: functional

Q: How did the Activity turn out when `CC[C@@]1(O)C[C@H](O[C@H]2C[C@H](O)[C@H](O)CO2)c2c(O)c3c(c(O)c2[C@H]1C(=O)OC)C(=O)c1cccc(O)c1C3=O` was run?
A: inactive

Q: `CC[C@@]1(O)C[C@H](O[C@@H]2OC[C@H](OC(C)=O)[C@@H](OC(C)=O)[C@H]2OC(C)=O)c2c(O)c3c(c(O)c2[C@H]1C(=O)OC)C(=O)c1cccc(O)c1C3=O` was tested. Which Activity did it give?
A: inactive

Q: How did the Activity turn out when `CC[C@@]1(O)C[C@H](O[C@H]2C[C@H](O)[C@H](O)[C@H](C)O2)c2c(O)c3c(c(O)c2[C@H]1C(=O)OC)C(=O)c1cccc(O)c1C3=O` was run?
A: inactive

Q: Which Activity does the source give for `CC[C@@]1(O)C[C@H](O[C@@H]2O[C@@H](C)[C@@H](O)[C@@H](O)[C@@H]2O)c2c(O)c3c(c(O)c2[C@H]1C(=O)OC)C(=O)c1cccc(O)c1C3=O` here?
A: inactive

Q: How did the Activity turn out when `CC[C@@]1(O)C[C@H](O[C@@H]2O[C@@H](COC(=O)c3ccccc3)[C@@H](OC(=O)c3ccccc3)[C@H]2OC(=O)c2ccccc2)c2c(O)c3c(c(O)c2[C@H]1C(=O)OC)C(=O)c1cccc(O)c1C3=O` was run?
A: inactive

Q: With `CC[C@@]1(O)C[C@H](O[C@@H]2O[C@H](CO)[C@@H](O)[C@H](O)[C@H]2O)c2c(O)c3c(c(O)c2[C@H]1C(=O)OC)C(=O)c1cccc(O)c1C3=O` as the molecule, how does the Activity read?
A: inactive

Q: With `CC[C@@]1(O)C[C@H](O[C@H]2C[C@H](OC(C)=O)[C@H](OC(C)=O)[C@H](C)O2)c2c(O)c3c(c(O)c2[C@H]1C(=O)OC)C(=O)c1cccc(O)c1C3=O` as the molecule, how does the Activity read?
A: inactive

Q: How did the Activity turn out when `CC[C@@]1(O)C[C@H](O[C@@H]2O[C@H](COC(=O)c3ccc([N+](=O)[O-])cc3)[C@H](OC(=O)c3ccc([N+](=O)[O-])cc3)[C@H]2OC(=O)c2ccc([N+](=O)[O-])cc2)c2c(O)c3c(c(O)c2[C@H]1C(=O)OC)C(=O)c1cccc(O)c1C3=O` was run?
A: inactive

Q: `CC[C@@]1(O)C[C@H](O[C@@H]2O[C@@H](C)[C@@H](OC(C)=O)[C@@H](OC(C)=O)[C@@H]2OC(C)=O)c2c(O)c3c(c(O)c2[C@H]1C(=O)OC)C(=O)c1cccc(O)c1C3=O` was tested. Which Activity did it give?
A: inactive

Q: For `CC[C@@]1(O)C[C@H](O[C@@H]2OC[C@H](O)[C@H](O)[C@H]2O)c2c(O)c3c(c(O)c2[C@H]1C(=O)OC)C(=O)c1cccc(O)c1C3=O`, which Activity is on record?
A: inactive

Q: `CC[C@@]1(O)C[C@H](O[C@@H]2O[C@H](COC(C)=O)[C@@H](OC(C)=O)[C@H](OC(C)=O)[C@H]2OC(C)=O)c2c(O)c3c(c(O)c2[C@H]1C(=O)OC)C(=O)c1cccc(O)c1C3=O` was tested. Which Activity did it give?
A: inactive

Q: Which Activity does the source give for `CC[C@@]1(O)C[C@H](O[C@H]2C[C@H](OC(C)=O)[C@@H](OC(C)=O)[C@H](C)O2)c2c(O)c3c(c(O)c2[C@H]1C(=O)OC)C(=O)c1cccc(O)c1C3=O` here?
A: inactive

Q: For `CC[C@@]1(O)C[C@H](O[C@H]2C[C@H](O)[C@@H](O)[C@H](C)O2)c2c(O)c3c(c(O)c2[C@H]1C(=O)OC)C(=O)c1cccc(O)c1C3=O`, which Activity is on record?
A: inactive

Q: With `CC[C@@]1(O)C[C@H](O[C@@H]2O[C@@H](C)[C@H](OC(C)=O)[C@@H](OC(C)=O)[C@H]2OC(C)=O)c2c(O)c3c(c(O)c2[C@H]1C(=O)OC)C(=O)c1cccc(O)c1C3=O` as the molecule, how does the Activity read?
A: inactive

Q: How did the Activity turn out when `CC[C@@]1(O)C[C@H](O[C@@H]2OC[C@@H](OC(C)=O)[C@H](OC(C)=O)[C@H]2OC(C)=O)c2c(O)c3c(c(O)c2[C@H]1C(=O)OC)C(=O)c1cccc(O)c1C3=O` was run?
A: inactive

Q: For `CC[C@@]1(O)C[C@H](O[C@H]2C[C@H](OC(C)=O)[C@H](OC(C)=O)CO2)c2c(O)c3c(c(O)c2[C@H]1C(=O)OC)C(=O)c1cccc(O)c1C3=O`, which Activity is on record?
A: inactive

Q: With `CC[C@@]1(O)C[C@H](O[C@@H]2O[C@H](CO)[C@H](O)[C@H]2O)c2c(O)c3c(c(O)c2[C@H]1C(=O)OC)C(=O)c1cccc(O)c1C3=O` as the molecule, how does the Activity read?
A: inactive

Q: `CC[C@@]1(O)C[C@H](O[C@@H]2O[C@H](COCc3ccccc3)[C@@H](OCc3ccccc3)[C@@H]2OCc2ccccc2)c2c(O)c3c(c(O)c2[C@H]1C(=O)OC)C(=O)c1cccc(O)c1C3=O` was tested. Which Activity did it give?
A: inactive

Q: `CC[C@@]1(O)C[C@H](O[C@@H]2O[C@H](CO)[C@@H](O)[C@H]2O)c2c(O)c3c(c(O)c2[C@H]1C(=O)OC)C(=O)c1cccc(O)c1C3=O` was tested. Which Activity did it give?
A: inactive

Q: For `CC[C@@]1(O)C[C@H](O[C@@H]2O[C@@H](CO)[C@@H](O)[C@H]2O)c2c(O)c3c(c(O)c2[C@H]1C(=O)OC)C(=O)c1cccc(O)c1C3=O`, which Activity is on record?
A: inactive

Q: Which Activity does the source give for `CC[C@@]1(O)C[C@H](O[C@@H]2OC[C@H](OC(C)=O)[C@H](OC(C)=O)[C@H]2OC(C)=O)c2c(O)c3c(c(O)c2[C@H]1C(=O)OC)C(=O)c1cccc(O)c1C3=O` here?
A: inactive

Q: How did the Activity turn out when `CC[C@@]1(O)C[C@H](O[C@H]2C[C@H](OC(=O)c3ccc([N+](=O)[O-])cc3)[C@@H](COC(=O)c3ccc([N+](=O)[O-])cc3)O2)c2c(O)c3c(c(O)c2[C@H]1C(=O)OC)C(=O)c1cccc(O)c1C3=O` was run?
A: inactive

Q: Which Activity does the source give for `CC[C@@]1(O)C[C@H](O[C@@H]2O[C@H](COC(=O)c3ccccc3)[C@@H](OC(=O)c3ccccc3)[C@H]2OC(=O)c2ccccc2)c2c(O)c3c(c(O)c2[C@H]1C(=O)OC)C(=O)c1cccc(O)c1C3=O` here?
A: inactive

Q: With `CC[C@@]1(O)C[C@H](O[C@H]2C[C@H](O)[C@@H](CO)O2)c2c(O)c3c(c(O)c2[C@H]1C(=O)OC)C(=O)c1cccc(O)c1C3=O` as the molecule, how does the Activity read?
A: inactive

Q: For `CC[C@@]1(O)C[C@H](O[C@@H]2OC[C@@H](OC(C)=O)[C@@H](OC(C)=O)[C@H]2OC(C)=O)c2c(O)c3c(c(O)c2[C@H]1C(=O)OC)C(=O)c1cccc(O)c1C3=O`, which Activity is on record?
A: inactive

Q: `CC[C@@]1(O)C[C@H](O[C@@H]2OC[C@@H](OC(C)=O)[C@@H](OC(C)=O)[C@@H]2OC(C)=O)c2c(O)c3c(c(O)c2[C@H]1C(=O)OC)C(=O)c1cccc(O)c1C3=O` was tested. Which Activity did it give?
A: inactive

From ChEMBL document CHEMBL3244092, “Synthesis of episilon-rhodomycinone glycosides” (1977)
